RGS4 inh = human RGS4 inhibition; P49798; HEK293 M3R/RGS4 inducible, Fluo-4 calcium flux; stronger effect = higher value; triggered by carbachol at its EC20; B-score at 10 µM; 310,000 tested, 0.45% active; AID 463165;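 active means B-score, a plate-corrected calcium signal, over three deviations above library mean, with baseline fluorescence within five deviations of library mean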;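 further: RGS4 expression induced by doxycycline in cells with stable M3 receptor; B-score is computed from the integrated fluorescence ratio over baseline after carbachol; higher B-score means a larger calcium signal and so more RGS4 inhibition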
Target sequence (P49798 whole entry, looked up): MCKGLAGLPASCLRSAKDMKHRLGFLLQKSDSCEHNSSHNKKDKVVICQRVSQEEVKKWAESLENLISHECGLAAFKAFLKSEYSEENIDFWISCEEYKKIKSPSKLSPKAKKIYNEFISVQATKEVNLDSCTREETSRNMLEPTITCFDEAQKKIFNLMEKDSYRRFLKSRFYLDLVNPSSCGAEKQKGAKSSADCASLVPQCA
MrgX1 agonist = agonists of human MrgX1 receptor; Q96LB2; MrgX1-HEK293 cells, Fluo-4 calcium fluorescence, agonist mode; stronger effect = higher value; B-score at 10 µM; 310,000 tested, 0.44% active; AID 588627;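 active means calcium response B-score plate-corrected fluorescence ratio at least 3 library SD, with starting fluorescence B-score inside 5 SD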
Target sequence (Q96LB2 whole entry, looked up): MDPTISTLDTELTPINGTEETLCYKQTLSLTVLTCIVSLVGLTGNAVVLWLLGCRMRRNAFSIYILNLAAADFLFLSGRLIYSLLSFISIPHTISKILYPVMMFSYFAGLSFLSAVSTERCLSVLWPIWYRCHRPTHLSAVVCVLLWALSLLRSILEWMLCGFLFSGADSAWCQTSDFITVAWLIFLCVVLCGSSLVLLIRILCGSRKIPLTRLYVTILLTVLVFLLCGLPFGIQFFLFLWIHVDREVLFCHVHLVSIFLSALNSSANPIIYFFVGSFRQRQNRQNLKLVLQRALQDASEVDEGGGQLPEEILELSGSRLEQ
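Material: MrgX1-expressing HEK293 cells; input: 15,000 cells per well; doses: test compound given as first of three sequential additions; schedule: overnight plating before 1 h dye loading; technique: Fluo-4 NW calcium-flux fluorescence, kinetic read; evaluation: baseline-normalised fluorescence change ratio, B-scored; control set: plate-wise positive and negative controls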
MrgX1 antag = human MrgX1 receptor antagonism, primary screen; MRGX1-HEK293 calcium flux, Fluo-4, BAM8-22 antagonism; stronger effect = lower value; Q96LB2; AID 588676; 310,000 tested, 1.3% active; B-score at 10 µM;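 active means calcium-response B-score plate-corrected more than 3 library SD below zero, starting fluorescence within 5 deviations, no agonist response on first addition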;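 further: peak minus trough fluorescence over baseline after final BAM8-22 challenge near maximal dose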
RGS4 pot = RGS4 potentiation or activation; HEK293 M3R/inducible RGS4, carbachol calcium flux Fluo4; stronger effect = lower value; B-score at 10 µM; 310,000 tested, 0.92% active;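 active means B-score of the integrated calcium signal more than 4 SD below the library mean, with starting fluorescence not abnormally high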;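 further: negative B-score means reduced calcium response which marks RGS4 activation or potentiation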
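test system = M3R-expressing HEK293 line, RGS4 induced by doxycycline | probe or stimulus = carbachol at ECmax as muscarinic agonist stimulus | timing = dye loading 30 min 37 °C, buffer rest 30 min RT | signal = calcium dye Fluo4 fluorescence | evaluation = B score from integrated fluorescence ratio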
MrgX1 PAM = allosterically activates human MrgX1 receptor signaling; MrgX1-HEK293, Fluo-4 calcium flux, FDSS; stronger effect = higher value; Q96LB2; B-score at 10 µM; 310,000 tested, 0.63% active;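 active means plate-corrected calcium response at least 3 library SD above typical, normal starting fluorescence, not activating the receptor alone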;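 further: compound read alongside a low EC10 to EC30 dose of BAM8-22 agonist; peak minus trough fluorescence over baseline measured at the second addition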
MrgX1 allo conf = confirmation of human MrgX1 receptor positive allosteric modulators; shares compounds with MrgX1 PAM; MrgX1-HEK293, Fluo-4 calcium fluorescence, FDSS; activation (ratio percentage), % at 10 µM; 1,200 tested, 13% active;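 active means ratio at least 3 SD above the weak peptide control, stable starting fluorescence, no direct agonism earlier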;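 further: compound followed by low BAM8-22 agonist challenge near EC20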
HEK293 Ca flux = MrgX1 antagonist counter-screen hit in parental HEK293 cells | shares compounds with MrgX1 antag | Fluo-4 calcium fluorescence, FDSS | fluorescence ratio F(max-min)/F0 at 10 µM | 4,000 tested, 2% active | AID 624111;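 active means duplicate-averaged calcium fluorescence ratio at least three times the standard deviation of buffer wells, a nonspecific response in parental cells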
HEK293 Ca counter = activity in parental HEK293 cells without MrgX1; shares compounds with MrgX1 antag; parental HEK293 calcium flux, Fluo-4 fluorescence ratio; stronger effect = higher value; fluorescence ratio F(max-min)/F0 at 10 µM; 4,000 tested, 0.4% active; AID 624114;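 active means calcium fluorescence ratio, averaged over duplicates, at least 3 SD of the buffer-well ratio, meaning a nonspecific response in receptor-free cells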;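 further: untransfected parental HEK293 lacking MrgX1 used as counterscreen for MrgX1 allosteric activators; fluorescence change taken during the second addition on a kinetic imager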
HEK293 Ca cntr2 = counter-screen for MrgX1 activators: effect in parental HEK293 cells. shares compounds with MrgX1 antag. Fluo-4 calcium fluorescence (FDSS); stronger effect = higher value. fluorescence ratio F(max-min)/F0 at 10 µM. 4,000 tested, 8.7% active;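 active means calcium fluorescence ratio at least three times the spread of buffer wells, meaning a non-specific response in parental cells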
Numbers stand for hits; n = inactive; x = no result shown. Only some compounds are listed: those with a hit (about 3.5% of all), similar ones and a draw of the others.

SMILES	RGS4 inh	MrgX1 agonist	MrgX1 antag	RGS4 pot	MrgX1 PAM	MrgX1 allo conf	HEK293 Ca flux	HEK293 Ca counter	HEK293 Ca cntr2
Cc1ccc(C2=NCCn3c2c2ccccc2[n+]3[O-])cc1	n	n	n	n	n	x	x	x	x
O=C(COc1ccccc1)Nc1ccccc1N1CCN(c2ccccc2)CC1	n	n	n	n	13	n	n	n	n
CCC1C(=NO)C(CC)C(c2ccccc2)NC1c1ccccc1 (stereo not drawn)	n	n	n	n	23	n	n	n	n
CCOc1ccc(C2/C(=C(\O)c3ccc4c(c3)OCCO4)C(=O)C(=O)N2Cc2cccnc2)cc1OCC (stereo not drawn)	n	n	n	n	n	x	x	x	x
CC1CCN(C(=O)Cn2cnc3c2c(=O)n(C)c(=O)n3C)c2ccccc2S1 (stereo not drawn)	n	n	n	n	n	x	x	x	x
Fc1ccccc1NC(=S)N(CCN1CCCCC1)Cc1ccco1	n	n	n	n	11	n	n	n	n
O=C(CCn1c(=S)oc2ccccc21)NC1CCCCCC1	n	n	n	n	7	n	n	n	n
COc1ccc(NC(=O)C/C(C)=N/NC(=O)COc2ccc(OC)cc2)cc1	n	n	n	n	n	x	x	x	x
COc1ccc2[nH]cc(C=O)c2c1	n	n	n	n	n	x	x	x	x
Cc1cccn2c(=O)c(C=Nc3ccc(Cl)cc3)c(NCCO)nc12	n	n	n	n	n	x	x	x	x
Cc1nnc2ccc(-c3ccc(NS(=O)(=O)c4ccc(F)cc4F)cc3)nn12	n	n	n	n	9.7	n	n	n	n
C=C(C)COc1ccc(-c2[nH]ncc2-c2ccc(Br)cc2)c(O)c1	n	n	n	n	18.6	10.2%	n	n	n
Cc1cc(NC2CCCC2)n2nc(C)c(-c3ccccc3)c2n1	n	n	n	n	6.8	n	n	n	n
CN(Cc1ccccc1)C(NC(=O)c1ccco1)C(Cl)(Cl)Cl (stereo not drawn)	n	n	n	n	6.6	n	n	n	n
CCCSc1nnc(N2C(=O)CC(c3ccsc3)C3=C2CCCC3=O)s1 (stereo not drawn)	n	n	n	n	8.77	n	n	n	n
CCCCn1c(N)c(N(CC(C)C)C(=O)c2oc3ccc(Br)cc3c2C)c(=O)[nH]c1=O	n	n	n	n	n	x	x	x	x
O=C(O)CCn1c(SCc2cccc3ccccc23)nc2ccccc21	n	n	n	n	n	x	x	x	x
CC(C)C(OC(=O)c1cc2sccc2n1C)C(=O)NCC1CCCO1 (stereo not drawn)	n	n	n	n	n	x	x	x	x
O=C(Cc1ccccc1)NC(NC(=O)Cc1ccccc1)c1cccc([N+](=O)[O-])c1	n	n	n	n	n	x	x	x	x
C/C(=C\C(=O)C(F)(F)F)Nc1ccc(C)cc1	n	n	n	n	7.7	13%	n	n	n
CCn1cc(C2C(C(=O)Nc3ccc(Br)cn3)=C(C)NC3=C2C(=O)CCC3)c(C)n1 (stereo not drawn)	n	n	n	n	n	x	x	x	x
COc1cc(C(C(=O)NC2CCCC2)N(CCO)C(=O)Cn2nnc(-c3ccc(C)o3)n2)ccc1O (stereo not drawn)	n	n	n	n	n	x	x	x	x
Cc1[nH]c(C)c(S(=O)(=O)N2c3ccccc3CC2C)c1C(=O)N1CCCCC1 (stereo not drawn)	n	n	n	n	n	x	x	x	x
O=C(COC(=O)C12CC3CC(CC(C3)C1)C2)Nc1ccccc1F	n	n	n	n	13	n	n	n	n
Cc1cccc(C(=O)N[C@H](C(=O)Nc2nccs2)C(C)C)c1	n	n	n	n	24.1	n	n	n	n
CC(Oc1ccc2ccc(=O)oc2c1)C(=O)c1ccccc1 (stereo not drawn)	n	n	n	n	n	x	x	x	x
CCn1c(/C=C/c2ccc(O)cc2)nc2ccccc2c1=O	n	n	n	n	n	x	x	x	x
CCOC(=O)NC(=O)c1cn(Nc2ccccc2)c(=O)[nH]c1=O	n	n	n	n	n	x	x	x	x

Compound activity as filed in PubChem BioAssay.
